A short description of series [1]: Selectivity index, ratio of IC50 for human HepG2 cells to MIC for Mycobacterium tuberculosis H37Rv after 21 days. In kind it is toxicity, cell-based. The conditions noted are these: HepG2 cells versus Mycobacterium tuberculosis H37Rv, read-out: Selectivity Index. A digest of the protocol: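 HepG2 cells (passages 33-37) seeded at 1 × 10^4 per well and treated next day with 0.1–100 µM in triplicate. After 24 h at 37 °C, 5% CO2, MTS reagent added for 2 h and absorbance read at 490 nm. IC50 taken from viability relative to untreated control, then divided by the 21-day H37Rv MIC.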

The subject of series [2] is Mycobacterium kansasii. Description: Antimycobacterial activity against Mycobacterium kansasii isolate 235/80 after 7 days by micromethod. Conditions: isolate 235/80, 168 h. The class given is functional. In outline:
(§1)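 MIC in Šula's semisynthetic medium at 37 °C, read after 7, 14 and 21 days. Inoculum is strain dilution 10^-4; 235/80 is a collection strain and 6509/96 a clinical isolate. Compounds are added as DMSO solutions at 500, 250, 125, 62.5, 32, 16, 8, 4, 2, 1 and 0.5 µM. INH (in sterile water) and PAS are the reference drugs.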

Series [3] deals with Mycobacterium tuberculosis. Description: Antimycobacterial activity against Mycobacterium tuberculosis H37Rv My 331/88 after 21 days by micromethod. The conditions noted are these: H37Rv My 331/88, 504 h. The class given is functional. A digest of the protocol:
(§2)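 MIC micromethod in Šula's semisynthetic medium at 37 °C, read after 14 and 21 days. Compounds added as DMSO solutions at 500 down to 0.5 µM (twofold-type series: 500, 250, 125, 62.5, 32, 16, 8, 4, 2, 1, 0.5 µM). Isoniazid standard given in sterile water.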

The subject of series [4] is Mycobacterium kansasii. Description: Antimycobacterial activity against Mycobacterium kansasii isolate 235/80 after 14 days by micromethod. The class given is functional. Conditions: isolate 235/80, 336 h. In outline: as §1
Series [5] relates to Mycobacterium avium. Description: Antimycobacterial activity against Mycobacterium avium My 330/80 after 21 days by micromethod. In kind it is functional. The conditions noted are these: My 330/80, 504 h. In outline: (§3)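 M. avium My 330/80 (collection strain) inoculated at 10^-5 dilution into Šula's semisynthetic medium. Compounds added from DMSO solutions at 500, 250, 125, 62.5, 32, 16, 8, 4, 2, 1 and 0.5 µM. MIC determined by micromethod at 37 °C, read after 14 and 21 days.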

Series [6] has as its system Mycobacterium kansasii. Description: Antimycobacterial activity against Mycobacterium kansasii isolate 235/80 after 21 days by micromethod. The class given is functional. The conditions noted are these: isolate 235/80, 504 h. A digest of the protocol:
as §1

Series [7] has as its system Mycobacterium avium. As to the kind of experiment: Antimycobacterial activity against Mycobacterium avium My 330/80 after 14 days by micromethod. The class given is functional. The conditions noted are these: My 330/80, 336 h. In outline: as §3
Series [8] relates to Mycobacterium tuberculosis. Description: Antimycobacterial activity against Mycobacterium tuberculosis H37Rv My 331/88 after 14 days by micromethod. In kind it is functional. The conditions noted are these: H37Rv My 331/88, 336 h. In outline: as §2
Series [9] has as its system Mycobacterium kansasii. Description: Antimycobacterial activity against Mycobacterium kansasii isolate 6509/96 after 14 days by micromethod. The class given is functional. Conditions: isolate 6509/96, 336 h. A digest of the protocol: as §1
The test system of series [10] is Mycobacterium kansasii. Description: Antimycobacterial activity against Mycobacterium kansasii isolate 6509/96 after 21 days by micromethod. The class given is functional. Conditions: isolate 6509/96, 504 h. In outline: as §1
Series [11] in a line: Cytotoxicity against human HepG2 cells assessed as reduction in cell viability after 24 hrs by MTS assay. The class given is toxicity, cell-based. A digest of the protocol:
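HepG2 cells (passages 33-37) are grown in MEM with 10% FBS, L-glutamine and non-essential amino acids. They are seeded at 1 × 10^4 cells/well and treated next day with 0.1-100 µM in triplicate for 24 h at 37 °C, 5% CO2. MTS reagent is added for 2 h and A490 read.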
On the technique in general: Tetrazolium assays rely on reduction of a dye to a coloured formazan, in cell work by metabolically active cells.

Series [12] concerns Mycobacterium kansasii. As to the kind of experiment: Antimycobacterial activity against Mycobacterium kansasii isolate 6509/96 after 7 days by micromethod. In kind it is functional. The conditions noted are these: isolate 6509/96, 168 h. A digest of the protocol: as §1

As a reminder, the MIC is the lowest concentration that inhibits growth of the organism. Lower therefore signals a more susceptible organism. The IC50 is the midpoint of a concentration-inhibition curve.

In brackets after ≈: the same amount, converted by molar mass.

Turning to `O=C(Nc1cc(C(F)(F)F)cc(C(F)(F)F)c1)c1cc(Br)c(Cl)cc1O`, the selectivity ratio at 504 h in series [1] came out at 1.27. The MIC was 8 µM (≈ 3.7 µg/mL) in the series with Mycobacterium kansasii [2]; 4 µM (≈ 1.85 µg/mL) in series [3]; 8 µM (≈ 3.7 µg/mL) against Mycobacterium kansasii [4]; 32 µM (≈ 14.8 µg/mL) against Mycobacterium avium [5]; 8 µM (≈ 3.7 µg/mL) in the series with Mycobacterium kansasii [6]; 16 µM (≈ 7.4 µg/mL) against Mycobacterium avium [7]. For the same compound, the MIC was 2 µM (≈ 0.925 µg/mL) in [8], 8 µM (≈ 3.7 µg/mL) in the series with Mycobacterium kansasii [9], 8 µM (≈ 3.7 µg/mL) in the series on Mycobacterium kansasii [10] and 8 µM (≈ 3.7 µg/mL) in the series on Mycobacterium kansasii [12]. Also, in [11], the IC50 at 24 h worked out at 5.07 µM.

Take `O=C(Nc1ccc(Br)cc1)c1cc(Br)ccc1O` [DIBROMSALAN]: the selectivity ratio at 504 h in series [1] worked out at 5.9. In addition, the MIC against Mycobacterium kansasii [2] was determined as 4 µM (≈ 1.48 µg/mL); in series [3], 4 µM (≈ 1.48 µg/mL); against Mycobacterium kansasii [4] it was 8 µM (≈ 2.97 µg/mL); in the series on Mycobacterium avium [5] it was 16 µM (≈ 5.94 µg/mL); with Mycobacterium kansasii [6] it was 8 µM (≈ 2.97 µg/mL); against Mycobacterium avium [7] it was 16 µM (≈ 5.94 µg/mL). The MIC worked out at 4 µM (≈ 1.48 µg/mL) in series [8], 8 µM (≈ 2.97 µg/mL) against Mycobacterium kansasii [9], 8 µM (≈ 2.97 µg/mL) against Mycobacterium kansasii [10] and 8 µM (≈ 2.97 µg/mL) with Mycobacterium kansasii [12]. Besides, the IC50 at 24 h in series [11] was 23.6 µM.

For the compound `O=C(Nc1cc(C(F)(F)F)cc(C(F)(F)F)c1)c1cc(Cl)ccc1O` [IMD-0354], the selectivity ratio at 504 h in series [1] was determined as 1.27. For the same compound, the MIC in the series with Mycobacterium kansasii [2] amounted to 8 µM (≈ 3.07 µg/mL); in series [3], 8 µM (≈ 3.07 µg/mL); against Mycobacterium kansasii [4], 16 µM (≈ 6.14 µg/mL); in the series with Mycobacterium avium [5] it was 32 µM (≈ 12.3 µg/mL); in the series with Mycobacterium kansasii [6], 16 µM (≈ 6.14 µg/mL); against Mycobacterium avium [7], 32 µM (≈ 12.3 µg/mL). Also, the MIC in series [8] was 4 µM (≈ 1.53 µg/mL); with Mycobacterium kansasii [9], 16 µM (≈ 6.14 µg/mL); in the series with Mycobacterium kansasii [10], 16 µM (≈ 6.14 µg/mL); in the series with Mycobacterium kansasii [12] it was 8 µM (≈ 3.07 µg/mL). Further, the IC50 at 24 h in [11] worked out at 10.2 µM.
